What was measured:
[1] = target: Serotonin 1 receptors; 5-HT1B & 5-HT1D (Homo sapiens) (UniProt P28222+P28221); assay: Selectivity for human 5-hydroxytryptamine 1D receptor over 5-hydroxytryptamine 1B receptor; type: protein assay
[2] = target: T1, 5-hydroxytryptamine receptor 1D (Homo sapiens, UniProt P28221); assay: Displacement of [3H]5-HT from human 5-hydroxytryptamine 1D receptor expressed in CHO cells; type: cell-based
Procedure, shortened: (§1)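 Radioligand displacement binding on membranes of cloned human receptors. Each determination lies within 0.3 log units of the mean.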

[3] = target: Sodium-dependent serotonin transporter (Rattus norvegicus, UniProt P31652); assay: Inhibition of [3H]5-HT binding to serotonin transporter in rat cortical synaptosomes; type: subcellular, Brain
Procedure, shortened: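 Radioligand binding to serotonin transporter in rat cortical synaptosomes. Each determination lies within 0.3 log units of the mean.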

[4] = target: T2, 5-hydroxytryptamine receptor 1B (Homo sapiens, UniProt P28222); assay: Displacement of [3H]5-HT from human 5-hydroxytryptamine 1B receptor expressed in CHO cells; type: cell-based; procedure, shortened: as §1
[5] = target: T3, 5-hydroxytryptamine receptor 1A (Homo sapiens, UniProt P08908); assay: Displacement of [3H]WAY-100635 from human 5-hydroxytryptamine 1A receptor expressed in CHO cells; type: cell-based; procedure, shortened: as §1
T3 sequence (P08908 whole entry): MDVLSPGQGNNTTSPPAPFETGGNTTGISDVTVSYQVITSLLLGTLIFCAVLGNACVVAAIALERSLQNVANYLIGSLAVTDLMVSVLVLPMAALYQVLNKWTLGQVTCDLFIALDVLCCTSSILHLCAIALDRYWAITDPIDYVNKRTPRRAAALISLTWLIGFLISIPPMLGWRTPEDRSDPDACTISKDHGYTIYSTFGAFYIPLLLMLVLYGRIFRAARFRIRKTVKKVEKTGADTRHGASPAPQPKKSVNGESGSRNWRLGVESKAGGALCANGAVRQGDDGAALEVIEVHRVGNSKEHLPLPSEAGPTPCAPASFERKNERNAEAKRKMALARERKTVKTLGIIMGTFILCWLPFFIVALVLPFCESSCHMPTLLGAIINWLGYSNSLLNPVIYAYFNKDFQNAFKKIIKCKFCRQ

[6] = target: T2, 5-hydroxytryptamine receptor 1B; assay: Intrinsic activity for human 5-hydroxytryptamine 1B receptor in [35S]GTP-gamma-S, assay; type: functional
Procedure, shortened: (§2)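 [35S]GTPγS binding in recombinant cells with high receptor density expressing the human receptor. Ten-point half-log serial dilution gives the concentration–response. Intrinsic activity is expressed relative to the maximal response of the endogenous agonist 5-HT.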

[7] = target: T1, 5-hydroxytryptamine receptor 1D; assay: Intrinsic activity for human 5-hydroxytryptamine 1D receptor in [35S]GTP-gamma-S, assay; type: functional; procedure, shortened: as §2
[8] = target: T4, 5-hydroxytryptamine receptor 1A (Homo sapiens) (UniProt P08908); assay: Intrinsic activity for human 5-hydroxytryptamine 1A receptor in [35S]GTP-gamma-S, assay; […]; type: functional; procedure, shortened: as §2
T4 sequence (whole entry): T3 sequence (P08908 whole entry)

[9] = target: T4, 5-hydroxytryptamine receptor 1A (Homo sapiens); assay: Intrinsic activity for human 5-hydroxytryptamine 1A receptor in [35S]GTP-gamma-S, assay; type: functional; procedure, shortened: as §2
[10] = target: D(2) dopamine receptor (Homo sapiens, UniProt P14416); assay: Binding affinity for human dopamine receptor D2
[11] = target: D(3) dopamine receptor (Homo sapiens, UniProt P35462); assay: Binding affinity for human dopamine receptor D3
[12] = target: T5, D(4) dopamine receptor (Homo sapiens, UniProt P21917); assay: Binding affinity for human dopamine receptor D4
T5 sequence (P21917 whole entry): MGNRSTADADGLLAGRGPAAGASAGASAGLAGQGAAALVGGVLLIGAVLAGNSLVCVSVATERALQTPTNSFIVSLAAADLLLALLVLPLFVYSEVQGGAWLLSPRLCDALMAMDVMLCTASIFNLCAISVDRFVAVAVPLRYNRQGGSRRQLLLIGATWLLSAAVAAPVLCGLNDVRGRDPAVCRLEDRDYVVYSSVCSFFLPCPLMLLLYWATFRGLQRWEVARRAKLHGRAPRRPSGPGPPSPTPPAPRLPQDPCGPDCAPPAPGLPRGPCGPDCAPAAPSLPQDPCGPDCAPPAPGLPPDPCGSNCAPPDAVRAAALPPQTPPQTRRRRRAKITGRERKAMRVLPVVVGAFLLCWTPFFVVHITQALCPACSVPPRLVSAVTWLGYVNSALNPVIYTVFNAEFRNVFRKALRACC

[13] = target: Beta-2 adrenergic receptor (Homo sapiens, UniProt P07550); assay: Binding affinity for human beta-2 adrenergic receptor
[14] = target: T6, Alpha-1B adrenergic receptor (Homo sapiens, UniProt P35368); assay: Binding affinity for human alpha-1B adrenergic receptor
T6 sequence (P35368 whole entry): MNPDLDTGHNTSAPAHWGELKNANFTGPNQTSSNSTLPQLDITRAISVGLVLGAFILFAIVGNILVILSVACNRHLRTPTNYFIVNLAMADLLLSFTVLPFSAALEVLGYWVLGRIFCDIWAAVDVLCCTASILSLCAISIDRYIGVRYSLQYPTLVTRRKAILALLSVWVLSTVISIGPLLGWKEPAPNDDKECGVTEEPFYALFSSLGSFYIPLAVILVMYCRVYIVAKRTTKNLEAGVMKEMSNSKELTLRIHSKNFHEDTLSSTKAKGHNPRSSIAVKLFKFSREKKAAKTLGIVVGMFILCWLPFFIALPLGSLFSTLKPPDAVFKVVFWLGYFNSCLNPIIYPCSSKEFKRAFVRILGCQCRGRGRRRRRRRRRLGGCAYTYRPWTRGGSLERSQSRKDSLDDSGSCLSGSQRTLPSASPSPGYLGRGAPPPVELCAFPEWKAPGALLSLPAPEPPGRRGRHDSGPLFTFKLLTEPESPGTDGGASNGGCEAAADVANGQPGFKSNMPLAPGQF

[15] = target: 5-hydroxytryptamine receptor 4 (Homo sapiens, UniProt Q13639); assay: Binding affinity for human 5-hydroxytryptamine 4 receptor
[16] = target: 5-hydroxytryptamine receptor 6 (Homo sapiens, UniProt P50406); assay: Binding affinity for human 5-hydroxytryptamine 6 receptor
[17] = target: 5-hydroxytryptamine receptor 7 (Homo sapiens, UniProt P34969); assay: Binding affinity for human 5-hydroxytryptamine 7 receptor
[18] = target: 5-hydroxytryptamine receptor 1E (Homo sapiens, UniProt P28566); assay: Binding affinity for human 5-hydroxytryptamine 1E receptor
[19] = target: T7, 5-hydroxytryptamine receptor 1F (Homo sapiens, UniProt P30939); assay: Binding affinity for human 5-hydroxytryptamine 1F receptor
T7 sequence (P30939 whole entry): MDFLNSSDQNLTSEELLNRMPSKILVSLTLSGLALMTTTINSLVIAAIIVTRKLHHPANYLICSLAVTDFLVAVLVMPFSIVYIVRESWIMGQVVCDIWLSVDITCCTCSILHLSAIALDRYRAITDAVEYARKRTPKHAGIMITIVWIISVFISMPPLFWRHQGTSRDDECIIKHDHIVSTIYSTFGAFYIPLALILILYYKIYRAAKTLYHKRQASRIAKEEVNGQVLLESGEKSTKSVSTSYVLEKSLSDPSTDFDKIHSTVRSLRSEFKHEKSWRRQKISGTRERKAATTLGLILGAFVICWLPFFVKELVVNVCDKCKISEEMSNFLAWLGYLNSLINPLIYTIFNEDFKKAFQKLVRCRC

[20] = target: 5-hydroxytryptamine receptor 2A (Homo sapiens, UniProt P28223); assay: Binding affinity for human 5-hydroxytryptamine 2A receptor
Procedure, shortened: (§3)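 Radioligand displacement binding on cloned human receptors. Each determination lies within 0.3 log units of the mean.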

[21] = target: 5-hydroxytryptamine receptor 2B (Homo sapiens, UniProt P41595); assay: Binding affinity for human 5-hydroxytryptamine 2B receptor
[22] = target: T8, 5-hydroxytryptamine receptor 2C (Homo sapiens, UniProt P28335); assay: Binding affinity for human 5-hydroxytryptamine 2C receptor; procedure, shortened: as §3
T8 sequence (P28335 whole entry): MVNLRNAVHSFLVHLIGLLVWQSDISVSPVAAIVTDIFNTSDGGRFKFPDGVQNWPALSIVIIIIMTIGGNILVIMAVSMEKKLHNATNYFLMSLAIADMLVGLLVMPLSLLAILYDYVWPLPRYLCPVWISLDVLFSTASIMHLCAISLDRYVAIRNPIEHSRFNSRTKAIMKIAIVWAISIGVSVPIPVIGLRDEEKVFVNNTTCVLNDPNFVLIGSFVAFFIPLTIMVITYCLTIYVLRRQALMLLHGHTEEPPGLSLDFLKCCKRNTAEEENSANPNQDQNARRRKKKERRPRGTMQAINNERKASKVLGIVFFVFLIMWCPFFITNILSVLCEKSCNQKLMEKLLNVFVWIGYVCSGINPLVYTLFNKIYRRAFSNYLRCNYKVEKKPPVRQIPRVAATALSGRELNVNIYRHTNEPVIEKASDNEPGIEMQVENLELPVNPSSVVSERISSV

[23] = target: 5-hydroxytryptamine receptor 5A (Homo sapiens, UniProt P47898); assay: Binding affinity for human 5-hydroxytryptamine 5A receptor; procedure, shortened: as §3
[24] = target: T1, 5-hydroxytryptamine receptor 1D
[25] = target: T2, 5-hydroxytryptamine receptor 1B
[26] = target: T1, 5-hydroxytryptamine receptor 1D; remark: listed apart in the source
[27] = target: T4, 5-hydroxytryptamine receptor 1A (Homo sapiens)

T1 sequence (P28221 whole entry): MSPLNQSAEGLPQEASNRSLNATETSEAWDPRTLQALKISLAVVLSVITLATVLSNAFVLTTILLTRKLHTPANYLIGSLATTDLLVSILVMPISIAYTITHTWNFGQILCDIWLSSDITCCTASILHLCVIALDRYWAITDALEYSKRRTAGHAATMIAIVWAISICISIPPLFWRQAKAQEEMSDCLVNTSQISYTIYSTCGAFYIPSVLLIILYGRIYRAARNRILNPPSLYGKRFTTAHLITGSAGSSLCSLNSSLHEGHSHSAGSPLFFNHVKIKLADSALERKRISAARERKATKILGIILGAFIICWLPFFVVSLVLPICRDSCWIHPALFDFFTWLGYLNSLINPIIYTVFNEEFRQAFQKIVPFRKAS
T2 sequence (P28222 whole entry): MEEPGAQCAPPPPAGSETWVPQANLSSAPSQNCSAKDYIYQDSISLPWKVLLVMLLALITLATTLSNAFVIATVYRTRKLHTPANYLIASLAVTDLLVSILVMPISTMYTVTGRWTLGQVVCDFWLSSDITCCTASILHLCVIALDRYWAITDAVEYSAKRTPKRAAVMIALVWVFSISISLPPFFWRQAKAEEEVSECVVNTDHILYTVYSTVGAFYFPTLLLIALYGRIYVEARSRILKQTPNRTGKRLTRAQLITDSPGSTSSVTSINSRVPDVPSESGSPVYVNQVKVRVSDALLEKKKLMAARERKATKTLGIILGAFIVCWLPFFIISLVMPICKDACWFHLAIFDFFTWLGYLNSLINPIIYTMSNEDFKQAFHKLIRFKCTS
Sequence of Sodium-dependent serotonin transporter (P31652 whole entry): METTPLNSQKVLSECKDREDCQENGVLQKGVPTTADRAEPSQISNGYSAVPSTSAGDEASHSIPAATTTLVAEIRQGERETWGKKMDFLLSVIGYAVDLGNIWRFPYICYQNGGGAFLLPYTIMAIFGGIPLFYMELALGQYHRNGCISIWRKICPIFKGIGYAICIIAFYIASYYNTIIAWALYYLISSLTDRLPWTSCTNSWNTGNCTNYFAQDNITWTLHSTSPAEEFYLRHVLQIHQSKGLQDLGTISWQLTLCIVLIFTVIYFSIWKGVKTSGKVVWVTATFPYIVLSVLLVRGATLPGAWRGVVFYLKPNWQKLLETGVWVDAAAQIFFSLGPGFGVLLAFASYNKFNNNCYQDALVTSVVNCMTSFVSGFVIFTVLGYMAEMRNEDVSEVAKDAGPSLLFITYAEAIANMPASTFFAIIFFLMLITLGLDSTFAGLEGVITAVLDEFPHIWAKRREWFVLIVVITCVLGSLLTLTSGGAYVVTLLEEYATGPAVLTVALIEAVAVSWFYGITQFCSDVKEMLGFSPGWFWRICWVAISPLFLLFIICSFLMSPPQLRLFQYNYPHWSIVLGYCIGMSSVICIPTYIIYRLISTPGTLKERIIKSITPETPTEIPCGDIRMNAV
Sequence of D(2) dopamine receptor (P14416 whole entry): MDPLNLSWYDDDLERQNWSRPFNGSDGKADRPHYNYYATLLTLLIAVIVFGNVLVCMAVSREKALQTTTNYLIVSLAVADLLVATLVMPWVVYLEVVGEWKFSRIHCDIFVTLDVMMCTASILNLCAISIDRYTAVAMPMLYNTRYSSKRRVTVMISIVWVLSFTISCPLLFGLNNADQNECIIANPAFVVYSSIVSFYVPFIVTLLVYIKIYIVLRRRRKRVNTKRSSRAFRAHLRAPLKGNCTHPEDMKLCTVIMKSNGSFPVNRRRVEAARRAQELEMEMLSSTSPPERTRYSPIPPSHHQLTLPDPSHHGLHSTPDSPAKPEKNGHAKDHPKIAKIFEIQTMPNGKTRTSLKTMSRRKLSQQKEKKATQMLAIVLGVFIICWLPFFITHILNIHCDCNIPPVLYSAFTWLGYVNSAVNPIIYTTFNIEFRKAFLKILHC
Sequence of 5-hydroxytryptamine receptor 6 (P50406 whole entry): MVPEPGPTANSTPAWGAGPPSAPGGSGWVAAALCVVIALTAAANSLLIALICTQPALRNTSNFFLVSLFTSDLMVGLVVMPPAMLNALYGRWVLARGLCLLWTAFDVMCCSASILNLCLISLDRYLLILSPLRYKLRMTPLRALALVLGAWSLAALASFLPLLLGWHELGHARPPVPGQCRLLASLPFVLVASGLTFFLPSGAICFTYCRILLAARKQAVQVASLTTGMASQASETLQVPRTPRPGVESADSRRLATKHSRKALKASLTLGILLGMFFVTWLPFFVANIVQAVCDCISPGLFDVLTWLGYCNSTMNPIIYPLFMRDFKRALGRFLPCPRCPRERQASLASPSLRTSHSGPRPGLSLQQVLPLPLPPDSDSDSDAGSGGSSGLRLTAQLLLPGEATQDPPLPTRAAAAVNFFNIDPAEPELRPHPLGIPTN
Sequence of Beta-2 adrenergic receptor (P07550 whole entry): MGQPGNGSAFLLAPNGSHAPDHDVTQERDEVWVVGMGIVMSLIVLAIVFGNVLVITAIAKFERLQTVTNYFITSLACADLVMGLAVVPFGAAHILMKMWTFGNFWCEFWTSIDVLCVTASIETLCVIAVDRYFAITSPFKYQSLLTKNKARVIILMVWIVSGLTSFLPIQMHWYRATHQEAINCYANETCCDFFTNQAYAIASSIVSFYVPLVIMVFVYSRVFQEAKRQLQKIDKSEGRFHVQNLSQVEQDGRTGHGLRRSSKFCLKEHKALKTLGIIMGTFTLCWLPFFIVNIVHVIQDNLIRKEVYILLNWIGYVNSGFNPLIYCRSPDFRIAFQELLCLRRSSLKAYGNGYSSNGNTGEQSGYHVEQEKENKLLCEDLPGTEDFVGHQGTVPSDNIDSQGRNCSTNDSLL
Sequence of 5-hydroxytryptamine receptor 2B (P41595 whole entry): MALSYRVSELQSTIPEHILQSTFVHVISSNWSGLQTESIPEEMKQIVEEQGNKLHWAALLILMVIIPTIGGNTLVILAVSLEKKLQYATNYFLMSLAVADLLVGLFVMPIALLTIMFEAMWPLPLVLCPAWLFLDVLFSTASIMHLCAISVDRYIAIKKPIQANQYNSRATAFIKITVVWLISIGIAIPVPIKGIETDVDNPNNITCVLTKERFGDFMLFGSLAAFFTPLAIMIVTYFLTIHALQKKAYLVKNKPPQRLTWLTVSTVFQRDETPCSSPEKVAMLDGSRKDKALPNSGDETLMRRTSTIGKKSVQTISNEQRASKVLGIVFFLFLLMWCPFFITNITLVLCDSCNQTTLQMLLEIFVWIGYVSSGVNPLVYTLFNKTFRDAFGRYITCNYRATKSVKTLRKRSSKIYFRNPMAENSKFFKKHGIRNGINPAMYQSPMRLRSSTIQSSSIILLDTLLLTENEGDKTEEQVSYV
Sequence of 5-hydroxytryptamine receptor 7 (P34969 whole entry): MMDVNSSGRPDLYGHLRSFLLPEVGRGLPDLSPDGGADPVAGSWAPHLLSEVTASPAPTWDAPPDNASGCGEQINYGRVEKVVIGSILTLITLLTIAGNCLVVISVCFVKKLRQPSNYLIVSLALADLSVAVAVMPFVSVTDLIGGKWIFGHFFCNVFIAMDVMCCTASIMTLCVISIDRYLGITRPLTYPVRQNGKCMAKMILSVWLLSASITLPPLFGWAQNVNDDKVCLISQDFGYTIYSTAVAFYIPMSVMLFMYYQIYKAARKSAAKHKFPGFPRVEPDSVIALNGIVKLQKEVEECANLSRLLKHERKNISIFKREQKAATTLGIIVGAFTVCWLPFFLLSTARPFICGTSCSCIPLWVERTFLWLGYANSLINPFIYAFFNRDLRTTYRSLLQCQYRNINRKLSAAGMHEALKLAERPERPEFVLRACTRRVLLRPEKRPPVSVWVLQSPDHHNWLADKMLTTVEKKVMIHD
Sequence of 5-hydroxytryptamine receptor 4 (Q13639 whole entry): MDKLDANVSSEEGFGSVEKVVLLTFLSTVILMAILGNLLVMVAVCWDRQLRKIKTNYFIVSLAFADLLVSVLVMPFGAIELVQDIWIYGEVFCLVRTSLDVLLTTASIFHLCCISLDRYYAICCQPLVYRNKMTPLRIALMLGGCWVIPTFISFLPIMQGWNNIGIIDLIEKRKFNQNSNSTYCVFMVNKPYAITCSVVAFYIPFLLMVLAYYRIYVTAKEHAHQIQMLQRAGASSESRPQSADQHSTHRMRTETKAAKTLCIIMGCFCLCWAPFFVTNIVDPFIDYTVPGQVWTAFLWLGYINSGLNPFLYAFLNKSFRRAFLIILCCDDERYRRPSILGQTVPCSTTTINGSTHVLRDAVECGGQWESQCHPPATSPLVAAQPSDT
Sequence of 5-hydroxytryptamine receptor 2A (P28223 whole entry): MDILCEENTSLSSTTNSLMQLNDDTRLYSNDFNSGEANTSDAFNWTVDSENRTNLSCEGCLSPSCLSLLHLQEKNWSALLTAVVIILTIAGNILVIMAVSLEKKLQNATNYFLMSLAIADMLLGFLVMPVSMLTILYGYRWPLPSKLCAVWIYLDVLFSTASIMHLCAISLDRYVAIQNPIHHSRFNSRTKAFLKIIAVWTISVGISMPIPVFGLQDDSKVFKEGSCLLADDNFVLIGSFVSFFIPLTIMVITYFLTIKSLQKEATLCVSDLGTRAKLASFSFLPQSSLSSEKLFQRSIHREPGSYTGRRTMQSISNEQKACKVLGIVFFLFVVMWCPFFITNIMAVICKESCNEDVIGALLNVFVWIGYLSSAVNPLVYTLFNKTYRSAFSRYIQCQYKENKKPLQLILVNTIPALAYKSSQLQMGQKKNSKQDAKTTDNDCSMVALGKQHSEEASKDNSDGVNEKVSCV
Sequence of 5-hydroxytryptamine receptor 1E (P28566 whole entry): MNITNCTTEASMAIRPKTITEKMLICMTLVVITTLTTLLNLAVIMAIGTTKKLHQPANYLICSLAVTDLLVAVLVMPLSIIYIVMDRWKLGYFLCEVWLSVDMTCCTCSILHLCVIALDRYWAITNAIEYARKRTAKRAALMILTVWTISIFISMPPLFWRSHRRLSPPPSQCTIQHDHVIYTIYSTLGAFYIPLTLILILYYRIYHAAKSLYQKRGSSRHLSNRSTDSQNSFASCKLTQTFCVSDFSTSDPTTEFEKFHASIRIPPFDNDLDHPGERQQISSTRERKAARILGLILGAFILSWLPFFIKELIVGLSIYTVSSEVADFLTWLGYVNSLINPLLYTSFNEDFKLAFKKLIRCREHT

SMILES	Selectivity [1]	Ki [2]	Ki [3]	Ki [4]	Ki [5]	also measured
Cc1ccc2c(OCCN3CCN(Cc4ccc(C)c([N+](=O)[O-])c4)CC3)cccc2n1	40	0.002 µM	0.0501 µM	0.0794 µM	0.0398 µM	
Cc1ccc2c(OCCN3CCN(Cc4cccc5[nH]cnc45)CC3)cccc2n1	251	0.000251 µM	0.794 µM	0.0631 µM	0.158 µM	IA [6]: 0.3; IA [7]: 0.5; IA [8]: 0
Cc1ccc2c(OCCN3CCN(Cc4c(Cl)cccc4Cl)CC3)cccc2n1		> 10 µM	1.26 µM	> 10 µM	> 10 µM	
Cc1ccc2c(OCCN3CCN(Cc4cccc5ncncc45)CC3)cccc2n1	126	0.00251 µM		0.316 µM	0.398 µM	
Cc1ccc2c(OCCN3CCN(Cc4cccc5ncccc45)CC3)cccc2n1	100	0.00251 µM		0.251 µM	0.398 µM	
CN1CCN(c2cc3c(cc2Cl)CCN3C(=O)Nc2ccc(-c3ccncc3)c3ccccc23)CC1						IA [9]: 0.44
COc1ccc(NC(=O)c2ccc(-c3ccc(-c4noc(C)n4)cc3C)cc2)cc1N1CCN(C)CC1						IA [6]: 0.47; IA [7]: 0.86
Cc1ccc2c(OCCN3CCC(Cc4ccc5c(c4)NC(=O)CO5)CC3)cccc2n1		0.00158 µM				
Cc1ccc2c(OCCN3CCN(Cc4cccc5cc[nH]c45)CC3)cccc2n1	126	0.00316 µM	0.398 µM	0.398 µM	0.398 µM	IA [6]: 0.1; IA [7]: 0.5; IA [8]: 0
Cc1ccc2c(OCCN3CCN(Cc4ccc5[nH]ccc5c4)CC3)cccc2n1	50	0.00316 µM		0.158 µM	1 µM	
Cc1ccc2c(OCCN3CCN(Cc4ccc5c(c4)NC(=O)CO5)CC3)cccc2n1	10	0.01 µM	0.0251 µM	0.1 µM	0.0631 µM	
Cc1ccc2c(OCCN3CCN(Cc4cccc5cccnc45)CC3)cccc2n1	251	0.000794 µM	0.316 µM	0.2 µM	0.316 µM	IA [6]: 0.3; IA [8]: 0; Ki [10]: 3.16 µM; Ki [11]: 1 µM; Ki [12]: > 10 µM; Ki [13]: 2 µM; Ki [14]: 1 µM; Ki [15]: > 5.01 µM; Ki [16]: > 10 µM; Ki [17]: 0.501 µM; Ki [18]: > 10 µM; Ki [19]: 2 µM; Ki [20]: > 2.51 µM; Ki [21]: 1.26 µM; Ki [22]: 3.16 µM; Ki [23]: 3.16 µM; IA [24]: 0
COc1ccc(CN2CCN(CCOc3cccc4nc(C)ccc34)CC2)cc1[N+](=O)[O-]	16	0.02 µM		0.316 µM	0.398 µM	
NCCc1c[nH]c2ccc(O)cc12						IA [25]: 1; IA [26]: 1; IA [27]: 1
Cc1ccc2c(OCCN3CCN(Cc4ccc(Cl)c([N+](=O)[O-])c4)CC3)cccc2n1	40	0.00501 µM	0.2 µM	0.2 µM	0.0631 µM	
Cc1ccc2c(OCCN3CCN(Cc4ccc(O)c([N+](=O)[O-])c4)CC3)cccc2n1	40	0.01 µM	1 µM	0.398 µM	0.794 µM	
Cc1ccc2c(OCCN3CCN(Cc4cc(Cl)ccc4Cl)CC3)cccc2n1	158	0.00398 µM	1.26 µM	0.631 µM	0.0794 µM	
Cc1ccc2c(OCCN3CCN(Cc4ccc(F)c([N+](=O)[O-])c4)CC3)cccc2n1	32	0.00794 µM	0.316 µM	0.251 µM	0.501 µM	
Cc1ccc2c(OCCN3CCN(Cc4ccc(Cl)c(Cl)c4)CC3)cccc2n1	1	2.51 µM	0.501 µM	2 µM	> 10 µM	
Cc1ccc2c(OCCN3CCN(Cc4ccc(O)c(N)c4)CC3)cccc2n1	158	0.00158 µM		0.251 µM	> 1.26 µM	
